Calls of active or inactive are those of the source. No cut-off for these calls is given here.
How the values were obtained:
[1] = molecular target: Epidermal growth factor receptor (Homo sapiens, UniProt P00533, C797S/L858R/T790M); assay: Inhibition of EGFR L858R/T790M/C797S triple mutant (unknown origin) using fluoresceine-labelled poly-GT peptide as substrate incubated for 1 hr by TR-FRET assay
BaF3 [2] = assay: Cytotoxicity against mouse BaF3 cells harboring EGFR L858R/T790M/C797S triple mutant assessed as inhibition of cell proliferation measured after 72 hrs by MTS assay; format: functional, cell-based; settings: BaF3, 72 h
How it was run: (§1)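 Ba/F3 cells carrying the respective EGFR triple mutant, grown in RPMI-1640 with 2 mM glutamine and 10% FBS at 37°C, 5% CO2. Seeded 20000 cells/well and treated the same day with increasing concentrations (DMSO ≤0.1% final). Viability read by MTS after 72 h, expressed as % inhibition versus untreated controls; at least three independent experiments.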

BaF3 [3] = assay: Cytotoxicity against mouse BaF3 cells harboring EGFR del19/T790M/C797S triple mutant assessed as inhibition of cell proliferation measured after 72 hrs by MTS assay; format: functional, cell-based; how it was run: as §1
[4] = molecular target: Fibroblast growth factor receptor 4 (Homo sapiens) (UniProt P22455); assay: Inhibition of His-tagged human recombinant FGFR4 ([…] residues) expressed in baculovirus expression system at 1 uM by Z'-LYTE assay
How it was run: (§2)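 Z'-LYTE FRET kinase panel; phosphorylation of a reference peptide measured with ATP at each enzyme's Km. Compounds tested in 1% DMSO at 0.1 and/or 1 μM. Values are means of two independent experiments with standard deviations.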

[5] = molecular target: Tyrosine-protein kinase Blk (Homo sapiens) (UniProt P51451); assay: Inhibition of His-tagged human full length recombinant BLK expressed in baculovirus expression system at 1 uM by Z'-LYTE assay; how it was run: as §2
[6] = molecular target: Tyrosine-protein kinase JAK1 (Homo sapiens) (UniProt P23458); assay: Inhibition of GST-tagged human recombinant JAK1 (866 to 1154 residues) expressed in baculovirus expression system at 1 uM by Z'-LYTE assay; how it was run: as §2
[7] = molecular target: Rho-associated protein kinase 1 (Homo sapiens) (UniProt Q13464); assay: Inhibition of GST-tagged human recombinant ROCK1 (1 to 535 residues) expressed in baculovirus expression system at 1 uM by Z'-LYTE assay; how it was run: as §2
[8] = molecular target: Platelet-derived growth factor receptor alpha (Homo sapiens) (UniProt P16234); assay: Inhibition of GST-tagged human recombinant PDGFR alpha (550 to 1089 residues) expressed in baculovirus expression system at 1 uM by Z'-LYTE assay; how it was run: as §2
[9] = molecular target: Tyrosine-protein kinase Lck (Homo sapiens) (UniProt P06239); assay: Inhibition of human recombinant LCK at 1 uM by Z'-LYTE assay; how it was run: as §2
[10] = molecular target: RAC-beta serine/threonine-protein kinase (Homo sapiens) (UniProt P31751); assay: Inhibition of His-tagged full length human recombinant AKT2 expressed in baculovirus expression system at 1 uM by Z'-LYTE assay; how it was run: as §2
[11] = molecular target: Cyclin-dependent kinase 2 (Homo sapiens) (UniProt P24941); assay: Inhibition of human recombinant CDK2 at 1 uM by Z'-LYTE assay; how it was run: as §2
[12] = molecular target: Mitogen-activated protein kinase 3 (Homo sapiens) (UniProt P27361); assay: Inhibition of GST-tagged human full length recombinant ERK1 expressed in Escherichia coli at 1 uM by Z'-LYTE assay; how it was run: as §2
[13] = molecular target: AMP-activated protein kinase, AMPK (Homo sapiens) (UniProt P54646+O43741+P54619+Q9UGJ0+Q9Y478+Q13131+Q9UGI9); assay: Inhibition of human recombinant AMPK at 1 uM by Z'-LYTE assay; format: protein-complex assay; how it was run: as §2
[14] = molecular target: T1, Aurora kinase A (Homo sapiens) (UniProt O14965); assay: Inhibition of His-tagged human full length recombinant AURKA expressed in baculovirus expression system at 1 uM by Z'-LYTE assay; how it was run: as §2
T1 sequence (whole entry): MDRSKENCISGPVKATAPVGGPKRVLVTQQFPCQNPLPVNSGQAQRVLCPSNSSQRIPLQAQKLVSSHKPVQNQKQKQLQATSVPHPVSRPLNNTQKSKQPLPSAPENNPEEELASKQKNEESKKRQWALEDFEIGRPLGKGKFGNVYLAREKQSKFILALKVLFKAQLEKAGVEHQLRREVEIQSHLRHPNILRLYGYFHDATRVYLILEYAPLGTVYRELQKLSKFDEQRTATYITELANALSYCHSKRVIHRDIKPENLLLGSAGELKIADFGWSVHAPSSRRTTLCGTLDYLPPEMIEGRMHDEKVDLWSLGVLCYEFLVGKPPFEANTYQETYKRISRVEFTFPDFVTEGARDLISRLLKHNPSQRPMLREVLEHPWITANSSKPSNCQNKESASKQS

[15] = molecular target: Proto-oncogene tyrosine-protein kinase Src (Homo sapiens) (UniProt P12931); assay: Inhibition of C-terminal His-tagged human recombinant SRC expressed in baculovirus expression system at 1 uM by Z'-LYTE assay; how it was run: as §2
[16] = molecular target: Vascular endothelial growth factor receptor 2 (Homo sapiens) (UniProt P35968); assay: Inhibition of His-tagged human recombinant VEGFR2 (789 to 1356 residues) expressed in baculovirus expression system at 1 uM by Z'-LYTE assay; how it was run: as §2
[17] = molecular target: T2, Inhibitor of nuclear factor kappa-B kinase subunit beta (Homo sapiens) (UniProt O14920); assay: Inhibition of GST-tagged human full length recombinant IKKbeta expressed in baculovirus expression system at 1 uM by Z'-LYTE assay; how it was run: as §2
T2 sequence (whole entry): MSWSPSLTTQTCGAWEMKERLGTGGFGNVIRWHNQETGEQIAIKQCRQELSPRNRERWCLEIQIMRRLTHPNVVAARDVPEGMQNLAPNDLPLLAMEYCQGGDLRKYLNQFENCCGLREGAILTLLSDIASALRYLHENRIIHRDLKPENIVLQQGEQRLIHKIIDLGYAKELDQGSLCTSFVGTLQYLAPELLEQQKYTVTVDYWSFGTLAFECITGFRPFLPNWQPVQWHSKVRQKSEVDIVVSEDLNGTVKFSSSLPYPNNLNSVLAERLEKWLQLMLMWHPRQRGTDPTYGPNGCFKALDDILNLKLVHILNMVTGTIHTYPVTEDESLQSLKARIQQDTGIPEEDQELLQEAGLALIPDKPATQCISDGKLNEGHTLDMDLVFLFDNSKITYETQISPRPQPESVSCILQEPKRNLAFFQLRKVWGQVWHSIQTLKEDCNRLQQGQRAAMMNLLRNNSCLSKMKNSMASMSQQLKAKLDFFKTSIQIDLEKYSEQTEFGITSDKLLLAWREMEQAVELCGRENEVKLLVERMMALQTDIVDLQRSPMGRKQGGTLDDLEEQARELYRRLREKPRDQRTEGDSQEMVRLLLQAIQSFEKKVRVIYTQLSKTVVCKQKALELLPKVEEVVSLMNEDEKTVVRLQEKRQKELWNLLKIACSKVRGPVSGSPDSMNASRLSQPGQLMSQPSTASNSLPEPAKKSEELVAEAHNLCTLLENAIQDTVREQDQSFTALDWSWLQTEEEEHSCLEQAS

[18] = molecular target: Cyclin-dependent kinase 5 (Homo sapiens) (UniProt Q00535); assay: Inhibition of GST/His-tagged human full length recombinant CDK5 expressed in baculovirus expression system at 1 uM by Z'-LYTE assay; how it was run: as §2
[19] = molecular target: Mitogen-activated protein kinase 14 (Homo sapiens) (UniProt Q16539); assay: Inhibition of GST-tagged human full length recombinant p38 alpha expressed in Escherichia coli at 1 uM by Z'-LYTE assay; how it was run: as §2

Epidermal growth factor receptor, sequence (P00533 25-1210 T790M/C797S/L858R limits assumed): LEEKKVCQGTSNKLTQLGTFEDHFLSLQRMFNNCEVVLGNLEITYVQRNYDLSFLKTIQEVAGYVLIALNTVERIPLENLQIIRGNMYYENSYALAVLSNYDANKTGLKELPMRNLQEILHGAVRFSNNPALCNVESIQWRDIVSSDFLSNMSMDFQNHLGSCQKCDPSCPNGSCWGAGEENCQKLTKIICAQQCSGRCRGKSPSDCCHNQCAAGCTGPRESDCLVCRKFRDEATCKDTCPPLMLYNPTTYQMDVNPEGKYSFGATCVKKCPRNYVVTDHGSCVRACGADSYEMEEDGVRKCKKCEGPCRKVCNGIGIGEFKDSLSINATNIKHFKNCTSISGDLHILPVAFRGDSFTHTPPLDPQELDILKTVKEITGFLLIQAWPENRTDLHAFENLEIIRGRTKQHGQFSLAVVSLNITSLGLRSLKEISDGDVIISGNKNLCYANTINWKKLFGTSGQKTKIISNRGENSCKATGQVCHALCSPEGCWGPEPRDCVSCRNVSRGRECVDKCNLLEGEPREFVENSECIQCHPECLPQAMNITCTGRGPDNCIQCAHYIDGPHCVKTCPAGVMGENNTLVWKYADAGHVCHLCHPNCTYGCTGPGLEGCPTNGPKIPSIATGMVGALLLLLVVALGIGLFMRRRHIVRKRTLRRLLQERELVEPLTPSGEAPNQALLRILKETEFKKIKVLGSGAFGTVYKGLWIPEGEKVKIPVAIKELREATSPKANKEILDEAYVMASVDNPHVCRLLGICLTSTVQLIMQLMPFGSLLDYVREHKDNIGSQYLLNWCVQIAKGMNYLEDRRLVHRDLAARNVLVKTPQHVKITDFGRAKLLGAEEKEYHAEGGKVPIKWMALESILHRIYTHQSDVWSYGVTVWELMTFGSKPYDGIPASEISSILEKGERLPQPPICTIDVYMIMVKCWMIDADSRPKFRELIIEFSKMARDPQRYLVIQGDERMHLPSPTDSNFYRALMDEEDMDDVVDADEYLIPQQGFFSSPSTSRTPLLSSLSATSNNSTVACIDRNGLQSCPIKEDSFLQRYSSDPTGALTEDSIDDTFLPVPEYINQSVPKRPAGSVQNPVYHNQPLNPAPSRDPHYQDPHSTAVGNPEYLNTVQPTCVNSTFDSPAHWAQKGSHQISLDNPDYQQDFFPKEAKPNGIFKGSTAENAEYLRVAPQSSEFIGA
Cyclin-dependent kinase 5 (Homo sapiens), sequence (Q00535 whole entry, looked up): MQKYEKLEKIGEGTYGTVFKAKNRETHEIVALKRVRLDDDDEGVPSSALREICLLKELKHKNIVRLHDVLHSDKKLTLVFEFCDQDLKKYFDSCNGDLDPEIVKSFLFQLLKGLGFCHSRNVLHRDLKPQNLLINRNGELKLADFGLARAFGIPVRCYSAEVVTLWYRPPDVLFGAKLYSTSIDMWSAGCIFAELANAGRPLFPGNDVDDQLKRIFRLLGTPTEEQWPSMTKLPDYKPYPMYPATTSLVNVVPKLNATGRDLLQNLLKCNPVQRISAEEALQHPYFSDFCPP
Tyrosine-protein kinase Lck (Homo sapiens), sequence (P06239 2-509 limits assumed): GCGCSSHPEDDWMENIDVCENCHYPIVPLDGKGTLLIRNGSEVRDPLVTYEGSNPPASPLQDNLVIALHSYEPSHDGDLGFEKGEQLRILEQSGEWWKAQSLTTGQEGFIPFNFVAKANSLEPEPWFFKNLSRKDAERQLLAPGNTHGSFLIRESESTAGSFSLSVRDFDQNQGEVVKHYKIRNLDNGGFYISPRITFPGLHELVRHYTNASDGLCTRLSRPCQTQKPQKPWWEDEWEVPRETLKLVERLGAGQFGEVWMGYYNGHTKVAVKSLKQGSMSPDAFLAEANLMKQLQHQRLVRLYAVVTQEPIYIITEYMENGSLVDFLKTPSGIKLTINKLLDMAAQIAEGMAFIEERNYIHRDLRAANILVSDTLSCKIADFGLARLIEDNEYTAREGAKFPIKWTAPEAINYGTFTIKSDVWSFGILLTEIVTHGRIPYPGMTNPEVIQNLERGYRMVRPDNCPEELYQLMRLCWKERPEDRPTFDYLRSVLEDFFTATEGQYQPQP
Tyrosine-protein kinase JAK1 (Homo sapiens), sequence (P23458 whole entry, the tested form may be a part): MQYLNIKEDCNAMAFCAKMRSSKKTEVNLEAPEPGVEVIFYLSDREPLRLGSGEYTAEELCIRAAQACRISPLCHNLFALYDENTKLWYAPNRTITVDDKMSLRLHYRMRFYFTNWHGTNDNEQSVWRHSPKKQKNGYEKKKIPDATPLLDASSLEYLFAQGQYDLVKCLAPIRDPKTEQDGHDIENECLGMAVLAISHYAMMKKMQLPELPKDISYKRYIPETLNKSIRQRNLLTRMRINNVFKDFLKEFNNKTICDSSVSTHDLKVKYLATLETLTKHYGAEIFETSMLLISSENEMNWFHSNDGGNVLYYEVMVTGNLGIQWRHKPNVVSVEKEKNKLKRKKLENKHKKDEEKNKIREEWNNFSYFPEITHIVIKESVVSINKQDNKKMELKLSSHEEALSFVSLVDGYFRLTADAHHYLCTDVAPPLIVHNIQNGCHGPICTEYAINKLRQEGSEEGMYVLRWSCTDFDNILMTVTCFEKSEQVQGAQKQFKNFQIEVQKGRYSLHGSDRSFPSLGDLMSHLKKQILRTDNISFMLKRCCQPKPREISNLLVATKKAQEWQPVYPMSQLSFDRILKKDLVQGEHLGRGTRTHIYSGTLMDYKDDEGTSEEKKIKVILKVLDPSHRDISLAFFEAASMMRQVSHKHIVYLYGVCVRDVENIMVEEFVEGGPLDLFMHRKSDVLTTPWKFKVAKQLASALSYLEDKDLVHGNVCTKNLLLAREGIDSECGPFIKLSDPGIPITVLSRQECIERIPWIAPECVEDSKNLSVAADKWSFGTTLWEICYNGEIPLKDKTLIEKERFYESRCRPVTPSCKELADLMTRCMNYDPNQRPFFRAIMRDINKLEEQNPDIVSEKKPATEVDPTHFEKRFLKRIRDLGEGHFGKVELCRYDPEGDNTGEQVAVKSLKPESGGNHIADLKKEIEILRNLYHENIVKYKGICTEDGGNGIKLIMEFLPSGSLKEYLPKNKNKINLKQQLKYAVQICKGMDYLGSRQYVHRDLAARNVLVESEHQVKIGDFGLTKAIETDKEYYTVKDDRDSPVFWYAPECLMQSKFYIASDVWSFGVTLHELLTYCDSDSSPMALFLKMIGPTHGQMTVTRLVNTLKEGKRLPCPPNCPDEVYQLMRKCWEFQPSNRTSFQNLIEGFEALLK
Mitogen-activated protein kinase 3 (Homo sapiens), sequence (P27361 whole entry): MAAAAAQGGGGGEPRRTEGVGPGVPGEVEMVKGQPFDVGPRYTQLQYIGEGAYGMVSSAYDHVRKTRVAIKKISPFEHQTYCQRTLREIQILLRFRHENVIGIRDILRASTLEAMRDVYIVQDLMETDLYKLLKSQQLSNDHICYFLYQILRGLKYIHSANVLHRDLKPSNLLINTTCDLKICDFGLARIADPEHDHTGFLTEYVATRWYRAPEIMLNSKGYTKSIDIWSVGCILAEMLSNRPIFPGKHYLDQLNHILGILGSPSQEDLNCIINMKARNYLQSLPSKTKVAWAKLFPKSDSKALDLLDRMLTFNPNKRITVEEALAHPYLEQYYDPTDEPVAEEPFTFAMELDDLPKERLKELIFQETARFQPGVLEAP
Rho-associated protein kinase 1 (Homo sapiens), sequence (Q13464 2-1354 limits assumed): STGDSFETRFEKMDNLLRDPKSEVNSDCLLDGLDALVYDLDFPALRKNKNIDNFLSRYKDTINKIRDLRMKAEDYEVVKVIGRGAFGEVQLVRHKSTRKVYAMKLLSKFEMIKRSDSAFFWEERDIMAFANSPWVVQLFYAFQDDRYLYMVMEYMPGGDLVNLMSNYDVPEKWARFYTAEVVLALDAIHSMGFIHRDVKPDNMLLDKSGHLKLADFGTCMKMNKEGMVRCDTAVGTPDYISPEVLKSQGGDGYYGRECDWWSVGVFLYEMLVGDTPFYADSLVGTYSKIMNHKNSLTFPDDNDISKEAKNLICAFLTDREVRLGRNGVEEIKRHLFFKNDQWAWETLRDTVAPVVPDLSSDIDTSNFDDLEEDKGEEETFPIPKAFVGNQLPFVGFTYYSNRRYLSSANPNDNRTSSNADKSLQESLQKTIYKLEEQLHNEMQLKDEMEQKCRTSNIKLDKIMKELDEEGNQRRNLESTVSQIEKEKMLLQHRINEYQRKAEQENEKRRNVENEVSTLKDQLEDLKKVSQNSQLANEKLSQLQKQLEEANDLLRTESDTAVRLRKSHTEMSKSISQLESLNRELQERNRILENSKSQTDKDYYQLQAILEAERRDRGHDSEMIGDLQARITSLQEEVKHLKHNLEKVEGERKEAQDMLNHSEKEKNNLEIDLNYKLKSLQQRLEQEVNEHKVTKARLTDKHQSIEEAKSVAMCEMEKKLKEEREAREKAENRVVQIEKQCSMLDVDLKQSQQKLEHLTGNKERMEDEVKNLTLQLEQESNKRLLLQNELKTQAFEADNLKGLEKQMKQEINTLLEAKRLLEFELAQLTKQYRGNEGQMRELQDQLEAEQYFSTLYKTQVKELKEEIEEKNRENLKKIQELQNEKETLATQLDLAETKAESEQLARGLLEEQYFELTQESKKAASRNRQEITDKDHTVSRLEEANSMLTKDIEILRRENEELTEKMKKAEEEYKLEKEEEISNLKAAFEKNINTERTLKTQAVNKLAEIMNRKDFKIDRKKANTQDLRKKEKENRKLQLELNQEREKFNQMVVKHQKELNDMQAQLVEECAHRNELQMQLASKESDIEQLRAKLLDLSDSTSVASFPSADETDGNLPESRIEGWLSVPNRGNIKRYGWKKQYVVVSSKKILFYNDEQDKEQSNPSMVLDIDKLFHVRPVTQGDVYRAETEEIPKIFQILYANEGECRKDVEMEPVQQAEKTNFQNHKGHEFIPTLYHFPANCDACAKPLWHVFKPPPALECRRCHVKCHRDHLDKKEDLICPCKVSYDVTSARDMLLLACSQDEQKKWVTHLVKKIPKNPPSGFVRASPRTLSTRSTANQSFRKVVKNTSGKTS

SMILES: C=CS(=O)(=O)Nc1cccc(Nc2nc(Nc3ccc(N4CCN(C(C)=O)CC4)cc3OC)ncc2Cl)c1
- IC50 [1]: 0.675 µM

SMILES: C=CC(=O)Nc1cc(Nc2nccc(-c3cn(C)c4ccccc34)n2)c(OC)cc1N(C)CCN(C)C [OSIMERTINIB]
- IC50 (BaF3 [2]): > 3 µM
- Activity (BaF3 [3]): inactive

SMILES: COc1cc(N2CCN(C(C)=O)CC2)ccc1Nc1ncc(Cl)c(Nc2cccc(NC(C)=O)c2)n1
- inhibition [4]: inactive
- IC50 [1]: 1.1 µM
- inhibition [5]: inactive
- inhibition [6]: Active
- inhibition [7]: inactive
- inhibition [8]: Active
- inhibition [9]: inactive
- inhibition [10]: inactive
- inhibition [11]: inactive
- inhibition [12]: inactive
- inhibition [13]: inactive
- inhibition [14]: inactive
- inhibition [15]: inactive
- inhibition [16]: Active
- inhibition [17]: inactive
- inhibition [18]: inactive
- inhibition [19]: inactive

SMILES: COc1cc(N2CCN(C(C)=O)CC2)ccc1Nc1ncc(Cl)c(Nc2cccc(C(=O)Oc3ccc(F)cc3)c2)n1
- IC50 [1]: > 10 µM

SMILES: COc1cc(N2CCN(C(C)=O)CC2)ccc1Nc1ncc(Cl)c(Nc2cccc(NC(=O)CCl)c2)n1
- IC50 [1]: 0.946 µM

SMILES: COc1cc(N2CCN(C(C)=O)CC2)ccc1Nc1ncc(Cl)c(Nc2cccc(NCCS(=O)(=O)F)c2)n1
- IC50 [1]: 0.458 µM
